According to ChEMBL document CHEMBL1177641, “Synthesis and anti-hepatitis C virus (HCV) activity of 3'-C-substituted-methyl pyrimidine and purine nucleosides” (Bioorg Med Chem, 2010):

Legend:
[1] = Cytotoxicity against human Huh7 cells after 3 days by WST-1 assay; format: cell-based, Huh-7
How it was run: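 Huh-5-2 cells seeded 5 × 10³/well in complete DMEM with G418. Serial compound dilutions in complete DMEM without G418 added 24 h after seeding. Cells proliferated three days at 37 °C, then cell number determined by WST-1 assay.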

[2] = test system: Hepatitis C virus; assay: Antiviral activity against HCV genotype1 infected in human Huh7 cells assessed as reduction of viral replication by steady-Glo luciferase assay; format: functional, organism-based, Hepacivirus hominis; conditions: genotype 1, Huh-7
How it was run: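 Huh-5-2 cells (Huh-7 with subgenomic genotype 1 replicon, luc-ubi-neo) seeded 5 × 10³/well in complete DMEM with 500 µg/mL G418; after 24 h at 37 °C, 5% CO₂, medium refreshed with G418 and compounds added from DMSO stock. Four days at 37 °C, then luciferase read by Steady-Glo. EC50 is the concentration halving replication; three repeats, mean ± SD.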

[3] = Selectivity index, ratio of CC50 for human Huh7 cells to EC50 for HCV genotype1; set-up: species or system Huh-7

SMILES | CC50 at 72 h [1] | EC50 [2] | Ratio CC50/EC50 [3]
CNc1ncnc2c1ncn2[C@@H]1O[C@H](CO)[C@](O)(CO)[C@H]1O | 58.8 µM | 37.8 µM | 1.6
Nc1ncnc2c1ncn2[C@@H]1O[C@H](CO)[C@](O)(CO)[C@H]1O | 37.3 µM | 18.6 µM | 2
Nc1ncnc2c1ncn2[C@@H]1O[C@H](CO)[C@](O)(CF)[C@H]1O | 18.9 µM | 15.3 µM | 1.2
CNc1ncnc2c1ncn2[C@@H]1O[C@H](CO)[C@](O)(CF)[C@H]1O | > 100 µM |  | 
Nc1ccn([C@@H]2O[C@H](CO)[C@](O)(CF)[C@H]2O)c(=O)n1 | > 100 µM |  | 
[N-]=[N+]=NC[C@@]1(O)[C@@H](CO)O[C@@H](n2cnc3c(N)ncnc32)[C@@H]1O | 12.3 µM | 11.8 µM | 1
CNc1ncnc2c1ncn2[C@@H]1O[C@H](CO)[C@](O)(CN=[N+]=[N-])[C@H]1O | > 100 µM | > 100 µM | 
[N-]=[N+]=NC[C@@]1(O)[C@@H](CO)O[C@@H](n2cnc3c(O)ncnc32)[C@@H]1O | > 100 µM | > 100 µM | 
[N-]=[N+]=NC[C@@]1(O)[C@@H](CO)O[C@@H](n2ccc(N)nc2=O)[C@@H]1O | > 100 µM | > 100 µM | 
C[C@@]1(O)[C@H](O)[C@@H](CO)O[C@H]1n1cnc2c(N)ncnc21 |  | 0.3 µM | 
